Shown are actives, neighbours in structure and some others; about 5.1% of the full set was active somewhere.
STAT3 inh = inhibitors of IL-6 induced STAT3 signaling; U3A cells, IL-6 STAT3-luciferase reporter, luminescence; host cell line lacks STAT1; inhibition, % at 5.5 µM; actives 0.89% (n = 190,000); AID 862;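 active means inhibition above the mean inhibition across all screened compounds plus 3 SD, cut at about 44% in these data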;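 further: 0% = DMSO only wells and 100% = 100 µM nifuroxazide control wells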
STAT1 act = activators of IFN-gamma induced STAT1 signaling; AID 932; actives 2.6% (n = 200,000); activation (% of control), % at 5.5 µM; NIH 3T3 STAT1-luciferase reporter, luminescence; 100% = IFN-gamma alone, no compound;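 active means activation above the screen-wide mean activation plus 3 SD, cut at about 130% in these data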;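 further: raw ratio to IFN-gamma control signal so 100% means no change and 0% no light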
STAT1 blocker = STAT1 signaling inhibition. NIH 3T3 STAT1-luciferase reporter, IFN-gamma, luminescence. inhibition, % at 5.5 µM. actives 0.35% (n = 200,000). AID 920;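 active means inhibition above a set limit, the mean inhibition across all tested compounds plus 3 SD, cut at about 34% in these data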;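 further: 0% = IFN-gamma with DMSO and 100% = IFN-gamma with 300 µM nifuroxazide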
APP 5'UTR act = APP 5'UTR luciferase reporter activation. AID 1276. actives 1% (n = 190,000). activation, % at 2 µM. SH-SY5Y APP 5'UTR luciferase reporter, luminescence; zero percent = DMSO vehicle wells;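 active means activation above a set limit, based on mean plus 3 SD of controls, cut at about 140% in these data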
NF-kB neuron act = raises NF-kB expression in human neuronal cells | actives 1.6% (n = 190,000) | NF-kB reporter expression; stronger effect = higher value | AID 1239 | fold change at 12.5 µM; in the data active means fold change above about 3.3
STAT3 activator = activators of IL-6 induced STAT3 signaling | U3A cells, IL-6 STAT3-luciferase reporter, luminescence; 100% = signal with IL-6 EC80 alone | activation (% of control), % at 5.6 µM | actives 0.91% (n = 190,000) | AID 871;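 active means activation above the screen-wide mean of compound activation plus 3 SD, cut at about 130% in these data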;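 further: 0% = background luminescence of wells with medium and substrate only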
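Material: human U3A cells carrying STAT3-luciferase construct. Measured by: reporter luminescence signal. Timing: compound 1 h, then IL-6 6 h at 37 °C.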
Starred values were filed as active, the others as inactive; nt = not tested or not shown.

SMILES | STAT3 inh | STAT1 act | STAT1 blocker | APP 5'UTR act | NF-kB neuron act | STAT3 activator
O=[N+]([O-])c1ccc(C2Oc3ccccc3C3CC(c4ccccc4)=NN32)s1 (centres undefined) | -44 | 93 | 8 | 124 | 8.8* | 133*
Cc1cc(N)n(-c2ccc(Oc3ccccc3)c(S(=O)(=O)O)c2)n1 | 0 | 111 | -14 | 1 | 1.1 | 101
O=C(c1ccccc1)C1CCN(CC(=O)N2CCN(c3ccccc3)CC2)CC1 | 6 | 95 | 3 | 19 | 0.91 | 98
C/C=C/c1c(F)c(F)c(Oc2ccc(C(=O)O)cc2)c(F)c1F | 3 | 97 | 5 | -19 | 0.88 | 98
Fc1ccc(NC(=S)Nc2nccs2)cc1 | 21 | 110 | -11 | 71 | 9.1* | 86
CCOC(=O)c1oc2cccc(OCC(O)CNC(C)C)c2c1C (centres undefined) | -2 | 94 | 7 | 4 | 1.3 | 105
O=C(/C=C/c1ccccc1)C1C(=O)c2ccccc2C1=O | -8 | 111 | -12 | 61 | 2.6 | 102
COc1ccc(C(=O)Nc2nc3ccccc3c(=O)[nH]2)cc1 | 32 | 124 | -26 | 177* | 4* | 77
CNC(=S)N1N=C(c2ccccc2)CC1c1ccccc1Cl (centres undefined) | 0 | 107 | -10 | -6 | 1.5 | 104
COc1cccc(Nc2n[nH]c(=S)s2)c1 | 3 | 98 | 2 | 14 | 1.2 | 97
CC(C)(C)c1ccc(S(=O)(=O)CCc2ccccn2)cc1 | -15 | 129* | -32 | 12 | 1.7 | 116
N/C(=N\OC(=O)c1ccc(Br)cc1)c1ccncc1 | 12 | 143* | -46 | 78 | 2.3 | 92
c1ccc2c(-c3nnc(SCc4cn5ccccc5n4)o3)c[nH]c2c1 | 12 | 98 | 2 | 53 | 1.4 | 91
CCOC(=O)c1ccc(Nc2ccc(-c3ccc(OC)c(OC)c3)nn2)cc1 | 16 | 93 | 8 | -13 | 0.58 | 88
O=C(Nc1cc2ccccc2oc1=O)c1ccccc1 | 96* | 29 | 76* | 131 | 2.3 | 25
NC(N)=Nc1nc(-c2ccccc2)c2cc(F)ccc2n1 | 16 | 89 | 12 | -25 | 2.6 | 90
O=S(=O)(Nc1ccc(-c2nc3cccnc3s2)cc1)c1ccc(Cl)s1 | -4 | 131* | -35 | 77 | 1.6 | 111
c1ccc(-c2nc(-c3ccncc3)no2)cc1 | 9 | 138* | -41 | 103 | 2.2 | 94
Cc1csc(Nc2cccc3ccccc23)n1 | 16 | 104 | -4 | 22 | 1.4 | 88
CCCCCC(=O)NC(=S)Nc1ccc2oc(=O)ccc2c1 | 19 | 97 | 2 | -12 | 0.99 | 90
CN(C)c1ccc(CNc2nc(-c3ccccc3)nn2S(C)(=O)=O)cc1 | -3 | 100 | -3 | 27 | 1.5 | 108
O=C(CSc1nc(C2CC2)nc2ccccc12)N1c2ccccc2Sc2ccccc21 | -18 | 100 | 0 | -3 | 0.71 | 117
Cc1ccc(-c2cc(=O)c3cc(Cl)ccc3[nH]2)cc1 | nt | 143* | -44 | 138* | 1.8 | nt
C/C(=N\NC(=O)C1CC1)c1cccs1 | -6 | 99 | 1 | -7 | 1.8 | 109
Cc1nc(NC(=O)c2cccc(Cl)c2)sc1C(=O)N1CCCCC1 | -2 | 120 | -21 | 36 | 1.6 | 109
SMILES | STAT3 inh | STAT1 act | STAT1 blocker | APP 5'UTR act | NF-kB neuron act | STAT3 activator
Cc1cccc(NC(=S)N/N=C/c2c[nH]c3ccccc23)c1 | -7 | 132* | -36 | -87 | 1.9 | 104
COc1ccc2nc(SCc3cccc(C)c3)nc(C)c2c1 | -6 | 130* | -33 | 73 | 3.5* | 105
O=C(COC(=O)c1ccc(S(=O)(=O)N2CCCC2)cc1)Nc1ccc(F)cc1F | 6 | 101 | -1 | -6 | 1.1 | 100
CN=c1scc(-c2ccco2)n1/N=C/c1ccc(O)c(O)c1 | 1 | 100 | 0 | 9 | 3.8* | 111
O=C(Nc1cccnc1)c1cccc(F)c1 | 5 | 104 | -4 | 3 | 0.92 | 94
CCC1(C)N=C(c2ccc3c(c2)OCO3)CC(c2ccccc2O)N1 (centres undefined) | -44 | 93 | 7 | 71 | 2.2 | 144*
O=C(CNc1ccccc1OC(F)F)N1CCc2ccccc21 | 2 | 143* | -49 | 92 | 3.2 | 101
CCOc1cc(/C=C2/NC(=O)N(CC(=O)OC)C2=O)ccc1O | 24 | 108 | -11 | 3 | 0.91 | 86

Screens: PubChem BioAssay, several laboratories
